In data set [1] the test system is Chlamydia trachomatis. Description: Anti-chlamydial activity against Chlamydia trachomatis Serovar LGV-L2 infected in Hep2 cells assessed as reduction in chlamydial inclusion growth treated at 8 hrs post-infection and 24 hrs later re-infecting fresh Hep2 cells monolayer with infected cells and measured at 24 hrs post re-infection by immunofluorescence staining based microscopy analysis. The format is functional, organism-based. Put shortly:
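HEp-2 cells grown in DMEM with 2% L-glutamine and 10% FBS at 37 °C. Infected with C. trachomatis L2 at MOI 1, with compound added in triplicate at 8 hpi. At 24 hpi, lysates were collected in sucrose storage medium, frozen at −80 °C and passed as 10-fold dilutions onto fresh HEp-2. After 24 h, stained with goat anti-MOMP then Alexa488 secondary. IFU taken as mean inclusions across 15 fields (20x), corrected for dilution.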

The subject of data set [2] is Chlamydia trachomatis. Description: Activation of recombinant Chlamydia trachomatis Serovar LGV-L2 C-terminal 6xhis-tagged ClpP1/ClpP2 dimer expressed in Escherichia coli assessed as induction of casein degradation at 0.1 to 1 uM using FITC-labelled casein as substrate pretreated with enzyme for 30 mins followed by substrate addition and measured every 3 mins for 3 hrs in presence of AAA+ chaperone by fluorescence based tecan-plate reader assay.

Data set [3] concerns Cryptococcus neoformans. Description: Antifungal activity against Cryptococcus neoformans var. grubii H99 ATCC […] as fungal growth inhibition at 32 ug/ml measured after 16 hrs by broth microdilution method. The following applies: var. grubii H99 ATCC 208821. The class given is functional, organism-based. (In general: In broth dilution the organism is exposed to a series of concentrations in liquid medium.)

Data set [4] in a line: Stability of compound in mouse pre-heated plasma at 50 uM incubated up to 120 mins by HPLC-ESI/MS analysis. The class given is ADME, cell-free. The note with it: 2 h. In a few lines: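 Compounds from 2.5 mM DMSO stocks incubated at 50 μM final in mouse plasma diluted to 80% with PBS, preheated, 37 °C, shaking. Sampled at 0, 15, 30, 60, 90 and 120 min and quenched with cold acetonitrile. Centrifuged; supernatant analysed by HPLC-ESI-MS. Peak area reported relative to time zero. Enalapril positive control; triplicate.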

Data set [5] deals with Pseudomonas aeruginosa. Description: Antibacterial activity against Pseudomonas aeruginosa ATCC 27853 assessed as bacterial growth inhibition at 32 ug/ml measured after 16 hrs by broth microdilution method. The class given is functional, organism-based.
Data set [6] concerns Chlamydia trachomatis. Description: Activation of recombinant Chlamydia trachomatis Serovar LGV-L2 C-terminal 6xhis-tagged ClpP2 expressed in Escherichia coli assessed as induction of casein degradation at 0.1 to 1 uM using FITC-labelled casein as substrate pretreated with enzyme for 30 mins followed by substrate addition and measured every 3 mins for 3 hrs in absence of AAA+ chaperone by fluorescence based tecan-plate reader assay. In a few lines:
(§1)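 Recombinant C-terminal His6-tagged ClpP, expressed in a clpAPX-null E. coli strain and purified (mammalian ClpP without mitochondrial signal, codon-optimized). ClpP at 1 or 0.1 μM (E. coli), 1 μM (human, mouse) or 6 μM (chlamydial ClpP1 and ClpP2) preincubated with compound or DMSO, 30 min, 32 °C, in HEPES pH 7.6/KCl/MgCl2/DTT/glycerol buffer. 20 μM FITC-casein then added. Fluorescence (ex 490/em 525 nm) read every 3 min for 3 h. At least three runs on at least two protein preparations.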

For data set [7], the system named is Chlamydia trachomatis. Description: Inhibition of recombinant Chlamydia trachomatis Serovar LGV-L2 C-terminal 6xhis-tagged ClpP1/ClpP2 dimer expressed in Escherichia coli at 0.1 to 1 uM by […] fluorescent peptide assay.
Data set [8] in a line: Mutagenicity in Drosophila melanogaster somatic cells assessed as frequency of clone formation in ST crosses at 0.25 to 1 mM by SMART assay. The format is ADME. The note with it: 1000 µM. Put shortly: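 Drosophila SMART wing-spot assay, ST and HB crosses. Third-instar larvae (72 ± 4 h) placed on hydrated instant mashed potato medium containing compound at 0.25, 0.5 or 1.0 mM final. Negative control: water with 1% Tween-80 and 3% ethanol. Statistics by Frei and Würgler two-sided U test, P≤0.05.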

The test system of data set [9] is Acinetobacter baumannii. Description: Antibacterial activity against Acinetobacter baumannii ATCC 19606 assessed as bacterial growth inhibition at 32 ug/ml measured after 16 hrs by broth microdilution method. The class given is functional, organism-based. The following applies: ATCC 19606 = CIP 70.34 = JCM 6841.
Data set [10] deals with Chlamydia trachomatis. Description: Anti-Chlamydial activity against Chlamydia trachomatis Serovar LGV-L2 infected in Hep2 cells assessed as reduction in size and number of chlamydial inclusion at 5.2 to 50 ug/ml treated at 8 hrs post-infection and 24 hrs later re-infecting fresh Hep2 cells monolayer with infected cells and measured at 24 hrs post re-infection by immunofluorescence staining based microscopy analysis. The format is functional, organism-based. In a few lines: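 HEp-2 cells in DMEM with 10% FBS, infected with C. trachomatis L2 at MOI 1. Compounds added 8 hpi in triplicate; DMSO stocks at 50 mg/mL. At 24 hpi lysates collected in sucrose storage medium, frozen at −80 °C, and used to infect fresh HEp-2 monolayers in 10-fold dilutions. After 24 h, stained with goat anti-MOMP and Alexa488 secondary. Inclusions counted in 15 fields at 20x; IFU = mean count per field corrected for dilution.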

The subject of data set [11] is Chlamydia trachomatis. Description: Activation of recombinant Chlamydia trachomatis Serovar LGV-L2 C-terminal 6xhis-tagged ClpP1/ClpP2 dimer expressed in Escherichia coli assessed as induction of casein degradation at 0.1 to 1 uM using FITC-labelled casein as substrate pretreated with enzyme for 30 mins followed by substrate addition and measured every 3 mins for 3 hrs in absence of AAA+ chaperone by fluorescence based tecan-plate reader assay. In a few lines:
as §1

A short description of data set [12]: Activation of recombinant mouse C-terminal 6xHis-tagged ClpP expressed in Escherichia coli assessed as induction of casein degradation at 0.1 to 1 uM using FITC-labelled casein as substrate pretreated with enzyme for 30 mins followed by substrate addition and measured every 3 mins for 3 hrs in absence of AAA+ chaperone by fluorescence based tecan-plate reader assay. In a few lines:
as §1

Data set [13] deals with HaCaT. Description: Cytotoxicity against immortal human HaCaT cells assessed as reduction in cell viability at 50 ug/ml after 24 hrs by CCK-8 assay. The format is cell-based. In a few lines:
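HeLa 229 and HaCaT cells in DMEM with 10% FBS and 1% penicillin/streptomycin, 37 °C, 5% CO2, seeded at 5000 cells/well. Next day treated with 50 μg/mL in triplicate, with matching DMSO controls. After 24 h, CCK-8 added for 2 h; corrected absorbance read at 450 nm.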
Background: Formazan colour is commonly taken as a measure of viable cells.

Data set [14] can be described thus: Intrinsic clearance in human liver microsomes at 1 ug/ml measured per mg protein up to 60 mins by LC-MS/MS analysis. The following applies: microsomes, 1 h. The format is ADME, Microsome. In a few lines:
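Human liver microsomes (1.0 mg/mL protein) in 100 mM phosphate pH 7.4 with 10 mM MgCl2 and 2 mM NADPH, preincubated 10 min at 37 °C. Reaction started with compound at 1 μg/mL. Sampled at 0, 5, 15, 20, 30, 45 and 60 min and quenched in methanol with internal standard. Controls: no NADPH (negative), testosterone (positive). Analysed by LC-MS/MS, triplicate.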

Data set [15] in a line: Hepatic intrinsic clearance in human liver microsomes at 1 ug/ml measured per kg body weight up to 60 mins by LC-MS/MS analysis. The class given is ADME, Microsome. The following applies: 1 h.

Experimental findings from ChEMBL document CHEMBL4342502, “Synthesis and Antichlamydial Activity of Molecules Based on Dysregulators of Cylindrical Proteases” (J Med Chem, 2020) are described below.

≈ marks a conversion by molar mass, not a printed value. Calls of active or inactive are those of the source. The calls are words filed in the database; no cut-off is given here.

For `CC(C)(C(=O)N1CCN(Cc2ccc(Cl)cc2)CC1)S(=O)(=O)c1ccc(C(F)(F)F)cn1`, the inhibition entry in data set [1] is “Dose-dependent effect”. Further, the IC50 (as a rule, the concentration that gives 50% inhibition) in data set [1] (Serovar LGV-L2, HEp-2) came to 5.2 µg/mL (≈ 10.6 µM). Further, the result in data set [2], in data set [6] and in data set [11] was inactive. The inhibition result in data set [3], in data set [5], in data set [7] and in data set [9] was “inactive” each time. Further, the Stability result in [4] is “Stable”. Besides, the values for the Activity result in data set [8] and in data set [12] were “Non-Toxic” and “Not Active”, respectively. Also, in [10], the inhibition entry was “Active”.

Regarding `CC(C)(C(=O)NCCCc1ccccc1)S(=O)(=O)c1ccc(C(F)(F)F)cc1`, the inhibition result in [3], in data set [5] and in data set [9] was “inactive” each time. Besides, the Stability entry in data set [4] is on record as “Stable”. Moreover, the Activity result in [13] is “Toxic”; in [8], “Non-Toxic”; in data set [12], “Active”. Moreover, the outcome in data set [6] and in data set [11] was Active. Moreover, the microsomal intrinsic clearance in [14] was found to be 113.09 µL/min. For the same compound, in data set [15], the CLH stood at 891 mL/min/kg.
